Bioassay records from PubChem.
Pf Dd2 growth – inhibitors of Plasmodium falciparum Dd2 growth. P. falciparum Dd2 growth, SYBR Green, 72 h; hits give low values. activity change, % at 10 µM. 94,000 tested, 2.3% active. AID 1159554; in the data active means activity change below about -80%; inconclusive means no clear call, values can overlap the other calls
IDH1 R132H inh – blocks human IDH1 R132H reductase activity | O75874 | diaphorase/resazurin fluorescence, 60 min | inhibition, % at 10 µM | 70,000 tested, 0.18% active | AID 624101; in the data active means inhibition above about 34%; inconclusive means no clear call, values can overlap the other calls; inactive means below about 11%;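 further: 0% = DMSO and 100% = no enzyme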
Target sequence (O75874 whole entry R132H): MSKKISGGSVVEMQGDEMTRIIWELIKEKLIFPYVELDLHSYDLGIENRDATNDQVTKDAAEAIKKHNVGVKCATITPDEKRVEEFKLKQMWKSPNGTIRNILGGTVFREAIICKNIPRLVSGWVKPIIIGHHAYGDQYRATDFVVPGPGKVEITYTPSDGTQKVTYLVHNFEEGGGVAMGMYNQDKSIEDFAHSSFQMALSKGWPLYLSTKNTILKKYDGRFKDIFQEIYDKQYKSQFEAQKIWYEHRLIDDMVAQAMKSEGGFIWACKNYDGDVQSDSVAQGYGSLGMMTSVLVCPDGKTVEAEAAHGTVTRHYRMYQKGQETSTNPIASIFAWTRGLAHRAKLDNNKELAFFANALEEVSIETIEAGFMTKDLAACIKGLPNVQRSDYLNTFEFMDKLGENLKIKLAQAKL
T cruzi growth-1 – T. cruzi proliferation inhibition. T. cruzi beta-gal in NIH3T3, GalScreen luminescence, 90 h. inhibition, % at 8.34 µM. 77,000 tested, 5.9% active. AID 624255;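 active means mean inhibition above about 93%, with at least 55% of replicates each passing it, limit read from the data, passing the limit was not always enough; inconclusive means only one of those two conditions holds; inactive means neither condition holds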
GASC1 inh – KDM4C (human) demethylase inhibition; Q9H3R0; GST-KDM4C 2-372, H3K9me3 peptide, LANCE TR-FRET; inhibition, % at 12.5 µM; 96,000 tested, 0.15% active;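 active means mean replicate inhibition above about 25%, with at least 55% of replicates also reaching it, limit read from the data, passing the limit was not always enough; inconclusive means only one of those two conditions met; inactive means neither condition met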
Target sequence (Q9H3R0 2-372 limits assumed): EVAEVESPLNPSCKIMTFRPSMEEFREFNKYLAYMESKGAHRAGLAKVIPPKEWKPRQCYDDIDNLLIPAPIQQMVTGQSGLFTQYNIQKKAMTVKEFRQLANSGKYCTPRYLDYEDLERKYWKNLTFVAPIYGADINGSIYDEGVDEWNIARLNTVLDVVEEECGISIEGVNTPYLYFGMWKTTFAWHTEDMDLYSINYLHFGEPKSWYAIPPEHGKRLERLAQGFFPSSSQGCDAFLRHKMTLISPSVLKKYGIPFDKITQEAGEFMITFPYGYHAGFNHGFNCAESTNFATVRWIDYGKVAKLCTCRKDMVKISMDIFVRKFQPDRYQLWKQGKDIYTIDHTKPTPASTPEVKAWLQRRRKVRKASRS
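Assay system: GST-GASC-1 enzyme fragment 2-372 | Amount: 10 nM enzyme | Medium: HEPES buffer, pH 7.5, plus ascorbate | Reagent: H3K9me3 peptide substrate, Fe(II), 2-oxoglutarate | Doses: Single-point compound screen | Incubation: 30 min demethylation and 1 h detection at room temperature | Measured by: LANCE TR-FRET, excitation 340 nm, emissions 618 and 671 nm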
T cruzi growth-2 – Trypanosoma cruzi proliferation inhibition | shares compounds with T cruzi growth-1 | T. cruzi beta-gal in NIH3T3, GalScreen luminescence, 90 h | inhibition, % at 8.35 µM | 5,600 tested, 72% active | AID 651739;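 active means mean replicate inhibition above about 95% and at least 55% of replicates individually reaching it, limit read from the data; inconclusive means only one of the two criteria is met; inactive means neither criterion is met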
T cruzi growth-3 – Trypanosoma cruzi proliferation inhibition | shares compounds with T cruzi growth-1 | T. cruzi beta-gal in NIH3T3, GalScreen luminescence, 90 h | inhibition, % at 2.09 µM | 5,600 tested, 21% active;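 active means mean inhibition above about 95%, with at least 55% of replicates also reaching it, limit read from the data; inconclusive means meets just one of the two conditions; inactive means meets neither condition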;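 further: plate controls were neutral control median for no effect and positive control median for full effect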
NIH3T3 tox – cytotoxicity in mouse NIH/3T3 fibroblasts | NIH/3T3 viability, CellTiter-Glo ATP luminescence, 90 h | shares compounds with T cruzi growth-1 | 5,600 tested, 14% active | cytotoxicity (signal decrease), % at 8.35 µM | AID 651742;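 active means mean signal decrease across replicates above about 35% based on untreated-well scatter, with enough replicates individually passing, limit read from the data; inconclusive means no rule stated though some were filed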;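 further: 0% = median of neutral control wells and 100% = median of positive control wells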
NIH3T3 tox 2 – kills mouse NIH/3T3 fibroblasts; 5,600 tested, 56% active; NIH/3T3 viability, CellTiter-Glo ATP luminescence, 90 h; AID 651744; shares compounds with T cruzi growth-1; inhibition, % at 24.9 µM;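 active means mean loss of cell viability signal at or above a set limit, and enough replicates individually reaching it; inconclusive means meets only the mean limit or only the replicate share; inactive means meets neither condition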;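 further: 0% = median of neutral control wells and 100% = median of positive control wells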
Numbers without * were called inactive; ? = inconclusive; . = not tested or not shown. This is a sample that favours compounds with a hit; in the whole collection about 5.8% have one here.

SMILES | Pf Dd2 growth | IDH1 R132H inh | T cruzi growth-1 | GASC1 inh | T cruzi growth-2 | T cruzi growth-3 | NIH3T3 tox | NIH3T3 tox 2
CSc1ccccc1NC(=O)CSc1nnnn1-c1ccccc1F | . | 1.0 | . | . | . | . | . | .
C[C@@H]1CN([C@H](C)CO)C(=O)Cc2cc(NC(=O)Nc3ccc4c(c3)OCO4)ccc2O[C@H]1CN(C)Cc1ccc(Oc2ccccc2)cc1 | 8.6 | -1.1 | ? | 10.9 | 113.3* | 68.6 | 29.2 | 31.1*
O=S(=O)(c1cccs1)N1CCCCN2[C@H](CO)[C@H](c3ccc(-c4ccccc4)cc3)[C@H]2C1 | -1.1 | . | 87.9 | -0.5 | . | . | . | .
COc1ccc([C@@H]2Oc3c(OC)cc(CCCO)cc3[C@H]2CO)cc1OC | . | 0.2 | . | . | . | . | . | .
CCC(=O)N1C[C@H]2[C@@H](c3ccccc31)[C@@H](CO)N2Cc1ccccc1OC | -71.1 | . | ? | 1.7 | 105.0* | 11.1 | 22.4 | 12.6
CCN(C[C@@H]1[C@@H](c2ccccc2)[C@H](CO)N1C(=O)C1CC1)C(=O)NC1CCCC1 | 10.7 | . | 96.6* | 1.1 | 52.4 | 31.5 | -1.2 | 26.0
COc1cccc(-c2ccc3c(c2)[C@@H]2[C@@H](CCN2C(=O)CC2CC2)[C@H](CO)N3C)c1 | -18.1 | . | 4.7 | 2.5 | . | . | . | .
CCCN(C)C[C@@H]1Oc2cc(C#Cc3ccccc3)ccc2S(=O)(=O)N([C@@H](C)CO)C[C@@H]1C | -79.3 | -1.1 | 111.5* | -5.3 | 112.6* | 72.3 | 4.0 | 104.1*
N#Cc1ccc(-c2ccc3c(c2)[C@H]2[C@H](CCN2C(=O)c2ccc4c(c2)OCO4)[C@H](CO)N3)cc1 | -20.5 | . | 25.2 | -3.2 | . | . | . | .
COCCN(C[C@H]1[C@@H](c2ccccc2)[C@H](CO)N1C(C)=O)C(=O)c1ccncc1 | 1.4 | . | ? | 1.6 | 61.1 | -16.5 | -11.2 | -4.4
Cc1noc(C)c1S(=O)(=O)Nc1ccc2c(c1)C(=O)N([C@H](C)CO)C[C@H](C)[C@H](CN(C)C(=O)Nc1ccc(C(F)(F)F)cc1)OCCCC[C@H](C)O2 | -20.3 | 0.3 | 100.6 | 0.5 | . | . | . | .
CCc1ccc2oc(-c3cccc(NC(=O)COc4ccccc4)c3)nc2c1 | . | 0.1 | . | . | . | . | . | .
C[C@@H]1CCCCO[C@H](CN(C)C(=O)Nc2ccc(C(F)(F)F)cc2)[C@H](C)CN([C@H](C)CO)C(=O)c2cc(NC(=O)c3ccncc3)ccc2O1 | -43.5 | . | 103.4* | -0.6 | 113.5* | 50.3 | -6.9 | 42.0*
CO[C@H](CN(C)S(=O)(=O)c1ccc(C)cc1)[C@H](C)CN([C@H](C)CO)S(=O)(=O)c1cccc(Cl)c1 | -3.9 | -0.7 | 102.0* | -2.6 | 102.8* | 25.9 | 57.7* | 83.6*
Cc1ccc(-c2nnc(SCC(=O)Nc3c(C)cc(C)cc3C)o2)cc1 | . | 0.2 | . | . | . | . | . | .
Cc1cc2nn(-c3ccc(F)cc3)nc2cc1NC(=O)COc1ccc(Br)cc1 | . | 0.3 | . | . | . | . | . | .
OC[C@@H]1[C@@H](c2ccc(-c3ccccc3F)cc2)[C@H]2CN(Cc3cccnc3)CCCCN12 | -55.2 | . | 96.5* | -1.0 | 76.1 | 37.8 | ? | 97.0*
COCC#Cc1ccc([C@H]2[C@H]3CN(C(=O)CN(C)C)CCCCN3[C@H]2CO)cc1 | 6.0 | . | 21.1 | 1.6 | . | . | . | .
C[C@H](CO)N1C[C@H](C)[C@@H](CN(C)C(=O)Nc2ccc(F)cc2)OCCCC[C@H](C)Oc2ccc(NC(=O)Nc3cccc4ccccc34)cc2C1=O | -32.1 | 3.3 | 105.1* | 12.1 | 106.7* | 55.2 | 9.1 | ?
COc1ccc([N+](=O)[O-])cc1N(CC(=O)Nc1ccccc1Br)S(C)(=O)=O | . | 2.1 | . | . | . | . | . | .
COCC(=O)N1CC[C@@H]2[C@H]1c1cc(-c3ccc(F)cc3)ccc1N(C)[C@@H]2CO | 15.5 | . | 106.2 | 4.0 | . | . | . | .
CC(C)CC#Cc1ccc2c(c1)O[C@@H](CN(C)Cc1ccncc1)[C@@H](C)CN([C@@H](C)CO)S2(=O)=O | -67.9 | 2.1 | 122.0* | 6.1 | 108.6* | 93.5 | 7.5 | 108.5*
COc1ccc(C(=O)CC2(O)C(=O)N(Cc3ccc(C)cc3)c3ccc(Cl)cc32)cc1[N+](=O)[O-] (configuration not stated) | . | -0.8 | . | . | . | . | . | .
Nc1nnc(SC2c3cccc4cccc(c34)C2NS(=O)(=O)c2ccc(Cl)cc2)s1 (configuration not stated) | . | 1.6 | . | . | . | . | . | .
CCc1cc(Br)cc(C)c1NC(=O)CSc1nnc(-c2ccncc2)n1-c1ccccc1 | . | -0.1 | . | . | . | . | . | .
SMILES | Pf Dd2 growth | IDH1 R132H inh | T cruzi growth-1 | GASC1 inh | T cruzi growth-2 | T cruzi growth-3 | NIH3T3 tox | NIH3T3 tox 2
COC(=O)c1c(NC(=O)C(C)Oc2ccc(F)cc2)sc(C(C)=O)c1C (configuration not stated) | . | 0.4 | . | . | . | . | . | .
CCOc1cc(C)c(S(=O)(=O)NCc2cccnc2)cc1C | . | 0.3 | . | . | . | . | . | .
C/C=C/c1ccc([C@H]2[C@@H](CO)N3CCCCN(S(=O)(=O)c4cccc(C)c4)C[C@@H]23)cc1 | -7.3 | . | 110.6* | -0.7 | 112.4* | 68.8 | 10.2 | 80.0*
O=C(Nc1cccc(F)c1)N1CCCCN2[C@H](CO)[C@H](c3ccc(C#Cc4ccccc4)cc3)[C@@H]2C1 | -81.8* | . | 67.8 | -0.6 | . | . | . | .
CC1CCC23CCC(O[C@@H]4O[C@H](CO)[C@@H](O)[C@H](O)[C@H]4O)C12C(C=O)=CC3(C)C (some centres not stated) | . | 0.2 | . | . | . | . | . | .
Cc1ccc2nc(-c3ccccn3)cc(C(=O)NCc3cnn(C)c3)c2c1 | . | 0.5 | . | . | . | . | . | .
C[C@@H]1CN([C@@H](C)CO)S(=O)(=O)c2ccc(C#Cc3ccccn3)cc2O[C@@H]1CN(C)Cc1ccccc1 | -32.8 | -0.7 | 108.0* | -4.6 | 109.0* | 86.2 | 43.5* | 20.7
CC(C)CC#Cc1ccc2c(c1)O[C@@H](CN(C)C(=O)c1ccncc1)[C@@H](C)CN([C@@H](C)CO)S2(=O)=O | -3.5 | 0.3 | 107.1* | 1.1 | ? | 71.4 | 3.2 | 62.4*
CC1CCC2C(C(=O)O)=COC(O[C@@H]3O[C@H](CO)[C@@H](O)[C@H](O)[C@H]3O)C12 (some centres not stated) | . | 0.1 | . | . | . | . | . | .
COc1ccc2c3c([nH]c2c1)[C@@H](CO)N(S(=O)(=O)c1cn(C)cn1)CC31CCN(CC2CCCC2)CC1 | -41.1 | . | . | -0.7 | . | . | . | .
COc1ccc(C(=O)CSc2ncn(-c3ccccc3)n2)cc1OC | . | -0.1 | . | . | . | . | . | .
C[C@@H]1CN([C@@H](C)CO)S(=O)(=O)c2ccc(C3=CCCCC3)cc2O[C@@H]1CN(C)Cc1ccccc1 | -70.9 | -0.9 | 122.3* | -0.4 | 99.9* | 117.0* | 27.0 | 105.6*
